According to ChEMBL document CHEMBL1151781, “Selectivity of inhibitors of endocannabinoid biosynthesis evaluated by activity-based protein profiling” (Bioorg Med Chem Lett, 2008):
pIC50: −log10 of the molar value. Calls of active or inactive are those of the source. The rule behind the calls is not given here.

Assays:
[1] = molecular target: T1, Platelet-activating factor acetylhydrolase (Mus musculus) (UniProt Q60963); assay: Inhibition of PLA2g7 in mouse brain by LC-MS analysis; assay type: tissue-based
T1 sequence (whole entry): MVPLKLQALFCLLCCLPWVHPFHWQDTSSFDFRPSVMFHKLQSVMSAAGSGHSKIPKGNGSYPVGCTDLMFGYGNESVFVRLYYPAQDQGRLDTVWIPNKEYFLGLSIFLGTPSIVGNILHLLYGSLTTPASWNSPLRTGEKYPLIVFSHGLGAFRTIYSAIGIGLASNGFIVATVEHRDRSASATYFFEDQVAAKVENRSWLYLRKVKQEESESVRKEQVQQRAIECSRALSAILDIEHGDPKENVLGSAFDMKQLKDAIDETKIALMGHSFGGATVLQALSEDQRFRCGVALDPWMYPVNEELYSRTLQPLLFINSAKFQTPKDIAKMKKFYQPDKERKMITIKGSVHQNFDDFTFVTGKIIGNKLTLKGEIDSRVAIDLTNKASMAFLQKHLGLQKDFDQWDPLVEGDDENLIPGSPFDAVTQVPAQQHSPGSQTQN

[2] = molecular target: Diacylglycerol lipase-beta (Homo sapiens, UniProt Q8NCG7); assay: Inhibition of human recombinant DAGLbeta overexpressed in african green monkey COS7 cells; assay type: cell-based, COS-7
Diacylglycerol lipase-beta, sequence (Q8NCG7 whole entry): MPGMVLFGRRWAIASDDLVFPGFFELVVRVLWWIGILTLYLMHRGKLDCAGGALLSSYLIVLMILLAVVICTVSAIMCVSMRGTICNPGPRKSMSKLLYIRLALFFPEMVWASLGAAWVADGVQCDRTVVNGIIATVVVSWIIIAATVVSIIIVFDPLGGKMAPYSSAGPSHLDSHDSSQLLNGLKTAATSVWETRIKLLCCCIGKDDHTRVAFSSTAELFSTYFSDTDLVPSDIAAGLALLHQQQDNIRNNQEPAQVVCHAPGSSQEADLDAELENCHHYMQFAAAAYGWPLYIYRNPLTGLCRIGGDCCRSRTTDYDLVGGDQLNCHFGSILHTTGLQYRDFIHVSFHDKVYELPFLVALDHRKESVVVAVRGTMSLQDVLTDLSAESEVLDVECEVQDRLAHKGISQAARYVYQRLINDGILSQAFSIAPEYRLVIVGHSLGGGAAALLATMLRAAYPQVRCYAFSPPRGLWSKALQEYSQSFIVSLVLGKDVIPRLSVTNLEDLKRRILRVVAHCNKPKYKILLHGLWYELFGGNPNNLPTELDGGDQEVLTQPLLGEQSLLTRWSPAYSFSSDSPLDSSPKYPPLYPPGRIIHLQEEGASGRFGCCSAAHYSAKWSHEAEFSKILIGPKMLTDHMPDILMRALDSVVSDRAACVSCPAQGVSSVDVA

[3] = molecular target: T2, Phosphatidylserine lipase ABHD16A (Mus musculus) (UniProt Q9Z1Q2); assay: Inhibition of BAT5 in mouse brain assessed as reduction in spectral count at 50 uM treated for 30 mins by ABPP-MudPIT assay relative to control; assay type: tissue-based
T2 sequence (whole entry): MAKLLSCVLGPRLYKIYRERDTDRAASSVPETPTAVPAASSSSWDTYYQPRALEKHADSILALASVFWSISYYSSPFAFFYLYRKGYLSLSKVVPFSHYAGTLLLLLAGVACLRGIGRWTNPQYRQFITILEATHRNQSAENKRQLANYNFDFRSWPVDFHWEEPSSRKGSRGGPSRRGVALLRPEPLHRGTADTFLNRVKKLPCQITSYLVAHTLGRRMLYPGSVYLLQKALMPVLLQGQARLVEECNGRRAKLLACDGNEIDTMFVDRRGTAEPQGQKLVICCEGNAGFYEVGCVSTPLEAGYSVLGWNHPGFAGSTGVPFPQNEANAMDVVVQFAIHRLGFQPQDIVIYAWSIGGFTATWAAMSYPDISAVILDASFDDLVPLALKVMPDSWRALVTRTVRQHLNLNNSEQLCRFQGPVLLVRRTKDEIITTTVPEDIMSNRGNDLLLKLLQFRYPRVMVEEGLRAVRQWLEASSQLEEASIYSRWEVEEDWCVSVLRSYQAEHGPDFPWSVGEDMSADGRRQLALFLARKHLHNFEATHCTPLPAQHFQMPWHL
How it was run: (§1)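 Mouse brain proteome was treated with inhibitor at the stated single concentration, or DMSO as control, for 30 min. FP-biotin (5 μM) was then added for 120 min, followed by avidin enrichment and LC-MS (ABPP-MudPIT). Runs were in triplicate. Only hydrolases with >15 average spectral counts in control were quantified. Blockade is the percent reduction in average spectral counts versus DMSO; >60% defined a target.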

[4] = molecular target: T3, Neutral cholesterol ester hydrolase 1 (Mus musculus) (UniProt Q8BLF1); assay: Inhibition of KIAA1363 in mouse brain assessed as reduction in spectral count at 50 uM treated for 30 mins by ABPP-MudPIT assay relative to control; assay type: tissue-based; how it was run: as §1
T3 sequence (whole entry): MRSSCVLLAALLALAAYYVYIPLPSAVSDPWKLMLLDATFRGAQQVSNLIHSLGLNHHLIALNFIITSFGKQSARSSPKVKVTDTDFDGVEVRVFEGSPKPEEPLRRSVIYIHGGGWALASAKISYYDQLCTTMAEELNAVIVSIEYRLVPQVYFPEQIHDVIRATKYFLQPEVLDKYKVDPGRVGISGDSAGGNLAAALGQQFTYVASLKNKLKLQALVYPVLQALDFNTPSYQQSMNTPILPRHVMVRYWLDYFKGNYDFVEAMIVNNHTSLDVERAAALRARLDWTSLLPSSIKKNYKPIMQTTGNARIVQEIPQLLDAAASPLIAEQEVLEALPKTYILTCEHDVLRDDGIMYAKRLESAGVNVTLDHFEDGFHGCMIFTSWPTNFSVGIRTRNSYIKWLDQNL

[5] = molecular target: T1, Platelet-activating factor acetylhydrolase (Mus musculus); assay: Inhibition of PLA2g7 in mouse brain assessed as reduction in spectral count at 5 uM treated for 30 mins by ABPP-MudPIT assay relative to control; assay type: tissue-based; how it was run: as §1
[6] = molecular target: T2, Phosphatidylserine lipase ABHD16A (Mus musculus); assay: Inhibition of BAT5 in mouse brain at 0.01 to 100 uM treated for 30 mins by SDS-PAGE using rhodamine-tagged FP probe; assay type: tissue-based
How it was run: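 Mouse brain membrane proteome preincubated with inhibitor across 0.01-100 μM for 30 min. A rhodamine-tagged fluorophosphonate probe (FP-Rh) was then added for 60 min. Samples were resolved by SDS-PAGE, and probe labeling of each hydrolase band was read by in-gel fluorescence scanning.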

[7] = molecular target: Hormone-sensitive lipase (Mus musculus) (UniProt P54310); assay: Inhibition of HSL in mouse brain assessed as reduction in spectral count at 50 uM treated for 30 mins by ABPP-MudPIT assay relative to control; assay type: tissue-based; how it was run: as §1
Hormone-sensitive lipase (Mus musculus), sequence (P54310 whole entry): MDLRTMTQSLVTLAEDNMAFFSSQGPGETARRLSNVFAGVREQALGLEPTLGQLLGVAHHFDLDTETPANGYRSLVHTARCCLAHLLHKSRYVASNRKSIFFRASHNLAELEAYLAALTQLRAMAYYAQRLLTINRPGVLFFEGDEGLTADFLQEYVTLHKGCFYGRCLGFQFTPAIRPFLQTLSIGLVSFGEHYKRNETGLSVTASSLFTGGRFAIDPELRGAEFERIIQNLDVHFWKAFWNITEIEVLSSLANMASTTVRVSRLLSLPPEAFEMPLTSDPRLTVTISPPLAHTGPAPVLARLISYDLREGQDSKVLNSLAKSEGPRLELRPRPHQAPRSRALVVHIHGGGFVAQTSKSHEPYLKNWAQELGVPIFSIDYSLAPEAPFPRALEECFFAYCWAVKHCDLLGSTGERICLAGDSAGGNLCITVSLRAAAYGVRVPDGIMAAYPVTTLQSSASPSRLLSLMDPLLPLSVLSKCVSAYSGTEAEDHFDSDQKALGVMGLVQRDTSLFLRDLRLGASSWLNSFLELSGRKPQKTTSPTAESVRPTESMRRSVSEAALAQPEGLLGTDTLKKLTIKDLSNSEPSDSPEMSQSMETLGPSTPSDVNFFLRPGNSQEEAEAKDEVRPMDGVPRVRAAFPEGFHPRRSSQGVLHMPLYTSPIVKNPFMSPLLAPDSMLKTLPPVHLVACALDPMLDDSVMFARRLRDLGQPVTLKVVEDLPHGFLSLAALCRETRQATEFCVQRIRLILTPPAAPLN

[8] = molecular target: Diacylglycerol lipase-alpha (Homo sapiens, UniProt Q9Y4D2); assay: Inhibition of human recombinant DAGLalpha overexpressed in african green monkey COS7 cells; assay type: cell-based, COS-7
Diacylglycerol lipase-alpha, sequence (Q9Y4D2 whole entry): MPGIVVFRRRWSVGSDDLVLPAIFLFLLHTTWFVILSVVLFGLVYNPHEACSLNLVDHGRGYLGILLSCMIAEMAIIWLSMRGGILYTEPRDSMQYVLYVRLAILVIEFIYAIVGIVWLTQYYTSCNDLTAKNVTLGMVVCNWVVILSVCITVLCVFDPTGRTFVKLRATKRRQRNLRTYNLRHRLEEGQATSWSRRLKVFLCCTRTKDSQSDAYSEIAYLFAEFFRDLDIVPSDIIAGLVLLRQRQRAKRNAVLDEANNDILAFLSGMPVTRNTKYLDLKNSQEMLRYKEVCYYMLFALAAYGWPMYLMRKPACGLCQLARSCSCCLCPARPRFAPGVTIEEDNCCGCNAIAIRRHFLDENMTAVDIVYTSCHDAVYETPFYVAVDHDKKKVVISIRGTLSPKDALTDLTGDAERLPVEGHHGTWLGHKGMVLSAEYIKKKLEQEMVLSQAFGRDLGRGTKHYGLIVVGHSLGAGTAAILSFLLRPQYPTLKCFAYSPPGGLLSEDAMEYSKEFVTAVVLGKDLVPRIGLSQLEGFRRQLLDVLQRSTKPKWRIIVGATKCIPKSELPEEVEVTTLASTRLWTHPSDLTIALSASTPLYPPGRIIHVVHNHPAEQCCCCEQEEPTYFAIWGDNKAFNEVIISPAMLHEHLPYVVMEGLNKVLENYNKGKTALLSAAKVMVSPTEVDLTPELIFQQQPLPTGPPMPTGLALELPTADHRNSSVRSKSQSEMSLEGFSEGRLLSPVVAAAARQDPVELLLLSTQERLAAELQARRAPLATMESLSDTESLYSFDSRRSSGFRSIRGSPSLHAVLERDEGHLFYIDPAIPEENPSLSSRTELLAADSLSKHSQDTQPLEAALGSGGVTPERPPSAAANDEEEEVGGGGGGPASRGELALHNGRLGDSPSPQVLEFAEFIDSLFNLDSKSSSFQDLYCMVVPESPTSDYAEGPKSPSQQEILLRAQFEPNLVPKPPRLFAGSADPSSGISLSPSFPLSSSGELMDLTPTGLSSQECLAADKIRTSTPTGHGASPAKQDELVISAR

[9] = molecular target: Acetylcholinesterase (Mus musculus) (UniProt P21836); assay: Inhibition of AChE in mouse brain assessed as reduction in spectral count at 5 uM treated for 30 mins by ABPP-MudPIT assay relative to control; assay type: tissue-based; how it was run: as §1
Acetylcholinesterase (Mus musculus), sequence (P21836 whole entry): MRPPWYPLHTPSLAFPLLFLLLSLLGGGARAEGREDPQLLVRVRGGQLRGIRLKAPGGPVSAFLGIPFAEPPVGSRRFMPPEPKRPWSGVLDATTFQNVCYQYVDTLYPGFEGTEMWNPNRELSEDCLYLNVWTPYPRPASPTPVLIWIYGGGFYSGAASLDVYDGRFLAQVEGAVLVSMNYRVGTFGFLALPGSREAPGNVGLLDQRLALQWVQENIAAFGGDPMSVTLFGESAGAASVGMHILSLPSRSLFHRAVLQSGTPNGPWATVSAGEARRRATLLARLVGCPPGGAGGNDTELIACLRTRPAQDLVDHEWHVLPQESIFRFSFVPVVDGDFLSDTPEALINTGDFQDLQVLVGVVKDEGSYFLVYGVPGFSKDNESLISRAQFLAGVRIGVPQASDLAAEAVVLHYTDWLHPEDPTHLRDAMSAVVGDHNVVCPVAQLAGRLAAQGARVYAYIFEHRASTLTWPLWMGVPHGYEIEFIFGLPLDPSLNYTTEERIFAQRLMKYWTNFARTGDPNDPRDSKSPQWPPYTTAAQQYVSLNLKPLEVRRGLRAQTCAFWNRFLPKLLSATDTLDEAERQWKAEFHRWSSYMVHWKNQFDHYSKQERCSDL

[10] = molecular target: Acetylcholinesterase (Mus musculus) (UniProt P21836); assay: Inhibition of AChE in mouse brain by LC-MS analysis; assay type: tissue-based
[11] = molecular target: T1, Platelet-activating factor acetylhydrolase (Mus musculus); details: Brain, 50 uM
[12] = molecular target: T2, Phosphatidylserine lipase ABHD16A (Mus musculus); details: Brain, 5 uM
[13] = molecular target: Tripeptidyl-peptidase 2 (Mus musculus) (UniProt Q64514); details: Brain, 5 uM
Tripeptidyl-peptidase 2 (Mus musculus), sequence (Q64514 whole entry): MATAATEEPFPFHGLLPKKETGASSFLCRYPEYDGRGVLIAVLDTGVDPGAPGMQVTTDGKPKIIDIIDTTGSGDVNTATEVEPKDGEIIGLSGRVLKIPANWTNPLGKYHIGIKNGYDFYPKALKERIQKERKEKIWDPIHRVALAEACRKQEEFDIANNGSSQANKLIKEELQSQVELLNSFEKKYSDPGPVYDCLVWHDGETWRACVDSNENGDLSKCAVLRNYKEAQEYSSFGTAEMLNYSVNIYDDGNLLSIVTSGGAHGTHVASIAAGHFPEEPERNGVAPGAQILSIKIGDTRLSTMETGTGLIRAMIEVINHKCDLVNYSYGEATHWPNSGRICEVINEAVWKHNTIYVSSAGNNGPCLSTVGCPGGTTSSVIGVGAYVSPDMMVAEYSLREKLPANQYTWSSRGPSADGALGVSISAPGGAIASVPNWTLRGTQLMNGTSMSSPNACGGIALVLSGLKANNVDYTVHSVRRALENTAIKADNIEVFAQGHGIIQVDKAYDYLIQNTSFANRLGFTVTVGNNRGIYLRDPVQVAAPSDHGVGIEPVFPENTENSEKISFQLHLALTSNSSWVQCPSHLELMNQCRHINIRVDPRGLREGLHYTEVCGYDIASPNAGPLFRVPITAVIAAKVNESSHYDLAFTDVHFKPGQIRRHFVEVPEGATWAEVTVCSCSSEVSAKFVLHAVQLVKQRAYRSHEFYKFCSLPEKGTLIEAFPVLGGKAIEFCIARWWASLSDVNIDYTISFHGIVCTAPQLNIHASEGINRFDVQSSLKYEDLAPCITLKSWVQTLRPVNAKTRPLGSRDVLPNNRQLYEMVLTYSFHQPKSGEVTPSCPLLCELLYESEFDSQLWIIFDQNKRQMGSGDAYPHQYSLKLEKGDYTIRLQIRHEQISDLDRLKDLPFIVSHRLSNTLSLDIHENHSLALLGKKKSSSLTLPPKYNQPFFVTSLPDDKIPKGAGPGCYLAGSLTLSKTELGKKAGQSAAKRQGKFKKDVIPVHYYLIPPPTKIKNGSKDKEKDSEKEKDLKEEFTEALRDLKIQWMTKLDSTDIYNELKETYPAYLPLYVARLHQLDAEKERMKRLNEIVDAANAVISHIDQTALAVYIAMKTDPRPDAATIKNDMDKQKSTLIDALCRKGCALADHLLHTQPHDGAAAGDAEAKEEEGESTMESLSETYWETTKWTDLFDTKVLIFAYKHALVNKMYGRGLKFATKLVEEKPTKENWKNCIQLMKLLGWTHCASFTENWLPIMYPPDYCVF

[14] = molecular target: T4, Lysophosphatidylserine lipase ABHD12 (Mus musculus) (UniProt Q99LR1); details: Brain, 5 uM
T4 sequence (whole entry): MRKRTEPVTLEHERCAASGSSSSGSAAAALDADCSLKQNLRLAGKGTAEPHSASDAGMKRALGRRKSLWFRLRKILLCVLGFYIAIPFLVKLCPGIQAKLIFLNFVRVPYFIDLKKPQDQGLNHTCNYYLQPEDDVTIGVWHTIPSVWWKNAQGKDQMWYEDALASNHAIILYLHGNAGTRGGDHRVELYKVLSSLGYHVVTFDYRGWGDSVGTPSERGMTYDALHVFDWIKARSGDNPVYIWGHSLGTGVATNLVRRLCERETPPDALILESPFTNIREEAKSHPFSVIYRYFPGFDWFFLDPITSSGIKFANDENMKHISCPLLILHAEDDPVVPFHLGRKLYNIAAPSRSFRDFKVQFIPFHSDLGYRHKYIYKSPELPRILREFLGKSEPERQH

Q: `O=C(NCCCCCCNC(=O)ON=C1CCCCC1)ON=C1CCCCC1` was tested. Which Activity [1] did it give?
A: Its Activity is “Active”.

Q: And the pIC50 [2]?
A: The pIC50 was 7.22.

Q: What about the inhibition [3] of the same compound?
A: The inhibition was over 60%.

Q: And the inhibition [4]?
A: The inhibition was over 60%.

Q: What about the inhibition [5] of the same compound?
A: The inhibition was over 60%.

Q: What about the Activity [6] of the same compound?
A: Its Activity is “Active”.

Q: And the inhibition [7]?
A: The inhibition was under 60%.

Q: What about the pIC50 [8] of the same compound?
A: Its pIC50 is 7.22.

Q: What about the inhibition [9] of the same compound?
A: Its inhibition is over 60%.

Q: What about the Activity [10] of the same compound?
A: The Activity was “Active”.

Q: Which inhibition [11] does the source give for `CCCCCCCCCCC[C@@H](C[C@@H]1OC(=O)[C@H]1CCCCCC)OC(=O)[C@H](CC(C)C)NC=O` [ORLISTAT] here?
A: The inhibition was over 60%.

Q: And the Activity [6]?
A: Its Activity is “Active”.

Q: And the inhibition [12]?
A: The inhibition was over 60%.

Q: What about the inhibition [13] of the same compound?
A: The inhibition was over 60%.

Q: What about the inhibition [14] of the same compound?
A: Its inhibition is over 60%.
